Assay outcomes (PubChem)
Lmaj promast: inhibitors of Leishmania major promastigote growth | Leishmania major promastigotes, resazurin fluorescence viability | inhibition, % at 10 µM | hit rate 9% among 200,000; in the data active means inhibition above about 50%;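 further: promastigotes grown with compound for 44 hours at 28 °C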
HSF1 inh: HSF1 inhibition. activity change, negative = inhibition, % at 7.5 µM (by protocol). hit rate 0.77% among 300,000. NIH3T3-HGL HSE-luciferase, MG132-induced, luminescence 8 h; active compounds read low;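 active means more than half of replicate wells show activity change below -50%, luminescence cut by over half; inconclusive means some wells, but at most half, below -50%; inactive means no replicate well below -50%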;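 further: luciferase reports HSF-1 transcriptional activity via heat shock element; 0% = median of DMSO wells and -100% = zero luminescence signal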
HSF-1 act: increases HSF-1 driven luciferase reporter signal | NIH3T3-HGL HSF-1 luciferase reporter, MG132, 8 h; 100% = twice DMSO control signal | activation, % at 9 µM | hit rate 1.7% among 300,000 | AID 504408;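 active means mean replicate activation of at least 50% with a set share of replicates each reaching 50%; inconclusive means only one of those two conditions met; inactive means mean below 50% and too few replicates reaching it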;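 further: 0% = median of the neutral control wells and 100% = twice that signal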
Hsp70 act: switches on Hsp70 transcription; HeLa Hsp70 promoter luciferase reporter, luminescence; scaled: vehicle 0, proteasome-inhibitor control 100%; activation, % at 10 µM; hit rate 0.04% among 200,000; AID 1203;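 active means activation above the mean across all tested compounds plus 3 SD, cutoff set per campaign, cut at about 5.5% in these data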;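 further: 100% = MG132 at 30 µM as the positive control and 0% = DMSO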
T cruzi inh: T. cruzi replication inhibition. inhibition, % (concentration not given with the values). hit rate 1.4% among 300,000. T. cruzi beta-gal in NIH3T3, luminescence, 90 h. AID 1885;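 active means mean inhibition across valid replicates above about 55%, limit read from the data; inconclusive means mean below that limit but half or more replicates reach it; inactive means mean below it, under half of replicates reach it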;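 further: signal also drops with host cell toxicity which is not excluded here; 0% = plate median of DMSO wells and 100% = zero luminescence signal; higher percent means less beta-gal luminescence so fewer parasites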
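Read-out: Parasite load inhibition, % | Test system: Mouse NIH/3T3 fibroblasts infected with β-gal-expressing T. cruzi Tulahuen C4 | Amount: 5,000 cells/well | Medium: DMEM, 2% fetal bovine serum | Signal: GalScreen β-gal luminescence, detergent lysis, 60 min | Timing: 3 h attach, ≥90 h co-culture | Also added: Tulahuen C4 trypomastigotes, 5000/well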
Active calls of the source: *; ? = inconclusive; . = not tested or not shown. The full list was thinned out, with hits kept by preference.

SMILES	Lmaj promast	HSF1 inh	HSF-1 act	Hsp70 act	T cruzi inh
COc1ccc(C2CC(=O)c3cnc(NC(=O)c4ccccc4OC)nc3C2)c(OC)c1 (stereo not given)	86.2*	3.0	30.6	-0.2	3.4
CCOC(=O)N1CCC(n2c(SCC(=O)N3CCCC3)nc3ccccc3c2=O)CC1	0.7	3.3	-6.9	-0.3	31.7
Cn1c(=O)c(=O)n(C)c2cc(S(=O)(=O)CCC(=O)Nc3ccc(C(F)(F)F)cc3)ccc21	.	5.4	11.0	.	-24.8
COC(=O)c1ccc(N2CCC(c3cc(-c4ccc(OC)cc4)n[nH]3)CC2)c([N+](=O)[O-])c1	21.4	-6.7	-6.9	0.1	44.7
C=CCNC(=O)c1oc2ccc(S(=O)(=O)N(CC)CC)cc2c1C	98.5*	-7.4	7.7	-0.4	0.0
C=CCNC(=O)CSc1nnc(C(CC)N(C)C)n1C1CCCCC1 (stereo not given)	.	25.3	67.3*	.	0.6
COc1ccc(C(CC(=O)O)N2C(=O)CCC2=O)cc1 (stereo not given)	.	-6.5	-0.6	.	-12.7
CC(C)(C)c1ccc(OCc2ccc(C(=O)N3CCOCC3)o2)cc1	1.5	20.7	58.1*	0.3	3.7
CCOC(=O)c1c(NC(=O)CN2CCOCC2)sc(C(=O)NC)c1C	5.0	-2.9	-4.4	-0.2	-4.5
O=C(Cc1ccsc1)NNC(=O)c1ccccc1Cl	.	-5.0	19.6	.	-1.2
CC(C)(C)NC(=O)CSc1nc2ccc(Nc3nc(N4CCOCC4)nc(N4CCOCC4)n3)cc2s1	76.9*	-8.0	-5.5	-0.4	57.9*
COc1ccc(OCC2CCCN(Cc3nc(CC4CC4)no3)C2)cc1 (stereo not given)	-2.9	16.3	15.5	-0.3	16.5
CCN1CCN(c2ccc(NC(=O)c3ccc([N+](=O)[O-])o3)cc2Cl)CC1	100.7*	-42.6	-42.0	-0.1	91.5*
Cc1nn(C2CCS(=O)(=O)C2)c(Cl)c1/C=C/C(=O)OCC(=O)c1c[nH]c2ccccc12 (stereo not given)	59.8*	13.3	5.2	-0.6	-33.5
O=C(CSCC(=O)N1CCCCC1)OCC(=O)c1c[nH]c2ccccc12	-0.4	-9.4	-28.5	0.0	-19.9
CSCC(O)Cn1ncc2ccccc2c1=O (stereo not given)	.	-4.0	3.9	.	-2.0
Nc1nc(Br)c2c(F)cccc2c1-c1ccc(Cl)cc1	-1.1	114.3	148.7*	-0.1	-2.9
CC(Nc1nc(N2CCCCC2)nc2ccccc12)c1ccccc1 (stereo not given)	100.4*	-0.9	2.5	-0.1	63.9*
Cc1cccc(S(=O)(=O)NCCC(=O)OC(C)C(=O)NC(=O)NC2CCCCC2)c1 (stereo not given)	-1.2	21.2	52.9*	-0.1	-0.5
NC1=NC[C@@H](Cc2ccc(O)cc2)N1CCCCC1CCCCC1	.	7.0	0.7	.	33.2
COc1ccc(S(=O)(=O)/N=C2/C=CC(=O)C(C)=C2C)cc1	24.2	-4.5	-1.4	1.2	-13.2
CCCC(C(=O)NCc1ccco1)N(C(=O)CNS(=O)(=O)c1ccc(Cl)cc1)C1CCCC1 (stereo not given)	66.8*	38.1	?	-0.2	17.4
Cc1cc(C)c(S(=O)(=O)CCC(C)C)c(=O)[nH]1	-5.9	-0.6	25.0	0.0	-13.7
COc1ccc(CC(=O)NCC(=O)Nc2ccccc2Br)cc1	.	9.8	56.0*	.	-0.7
Clc1ccc(Cn2c(CN3CCCC3)nc3ccccc32)cc1	99.6*	3.8	12.0	-0.4	-5.5
SMILES	Lmaj promast	HSF1 inh	HSF-1 act	Hsp70 act	T cruzi inh
N#CC(C#N)=Cc1cc2ccccc2nc1N1CCCCC1	82.1*	6.1	2.7	-0.5	0.4
O=C(N/N=C/c1ccc([N+](=O)[O-])o1)c1cc(-c2cccc(Br)c2)nc2ccccc12	100.3*	49.2	41.0	-0.2	63.0*
Cc1cccc(NC(=O)CSc2nnc(-c3ccco3)c(-c3ccco3)n2)c1C	87.0*	57.1	88.6*	0.1	19.4
Cc1nc2ccccc2c(=O)n1/N=C/c1ccc([N+](=O)[O-])o1	.	5.7	-9.3	.	45.6
O=C(CN1CCN(c2ccccc2)CC1)Nc1ccc2c(c1)OCCO2	-16.5	-2.8	-9.7	-0.3	-12.8
NS(=O)(=O)c1ccc(NNC(=O)c2sccc2Cl)cc1	.	-1.4	-2.5	.	4.3
CC1=CN2C(=N)/C(=C/c3ccco3)C(=O)N=C2S1	16.0	15.6	47.0	0.1	-9.8
C#CC(=O)N(c1ccc(OC)c(OC)c1)C(C(=O)NC1CCCC1)c1cccs1 (stereo not given)	100.2*	.	.	-0.1	25.6
O=C(Nc1ccc2ncccc2c1)c1cc(Cl)ccc1Cl	16.5	7.3	27.1	0.0	9.1
CCN(CC)c1ncnc2c1cnn2Cc1ccc(C)cc1	.	4.6	-5.5	.	2.8
CSc1nc(-c2ccccc2)nc(NC(C)=O)c1C(C)=O	0.5	-2.5	0.8	-0.2	-9.3
COc1ccc(N2CCN(CCNC(=O)Nc3ccc([N+](=O)[O-])cc3OC)CC2)cc1	.	-5.8	3.8	.	12.1
Cc1ccc(C(OCC(C)(C)C[N+](C)(C)C)c2ccccc2)cc1 (stereo not given)	100.0*	-7.4	4.8	-0.2	32.7
O=C(OCC(=O)N1CCc2ccccc21)c1cccnc1	-3.1	3.3	8.0	-0.2	-2.1
CCCOc1ccc(N2CC(C(=O)NC(C)C)CC2=O)cc1 (stereo not given)	-7.8	-59.6*	-69.0	-0.2	1.8
O=C(C1CCN(Cc2nc(Cc3cccc(F)c3)no2)CC1)N1CCOCC1	-7.0	4.7	0.4	-0.4	-4.7
Cc1nc(C(=O)Nc2ccc(Cl)cc2)sc1C1(C)CC(c2cccc([N+](=O)[O-])c2)=NO1 (stereo not given)	.	-4.2	-0.4	.	66.0*
O=C1N=C(N2CCN(c3ccccc3)CC2)S/C1=C\c1cn[nH]c1-c1ccccc1	51.8*	-2.0	12.4	-0.1	18.6
CCOC(=O)C1=NN(C(=O)c2ccc(C)cc2)C(O)(c2ccc(Cl)cc2)C1 (stereo not given)	-2.5	158.6	166.5*	-0.3	-0.8
COc1ccc(CCNC(=O)CCC(=O)N2CCOc3ccc(Cl)cc32)cc1OC	.	8.7	20.4	.	-0.8
COCCN1Cc2cccc(C(=O)Nc3ccc(C)cc3)c2C1=O	0.4	3.0	18.6	-0.2	10.6
Cc1ccc(OCC(=O)Nc2ccccc2C(N)=O)cc1	.	12.7	56.6*	.	-0.3
COC(=O)c1ccc(-c2noc(CN3C[C@H]4CC[C@H]3C4)n2)cc1	98.2*	14.4	18.0	0.0	-7.6
CCOC(=O)c1c(C)n(C)c2ccc(O)c(CN3CCN(C)CC3)c12	-3.3	28.9	55.6*	-0.5	2.9
